Data published in ChEMBL document CHEMBL3271968, “Novel bis(benzamidino) compounds with an aromatic central link. Inhibitors of thrombin, pancreatic kallikrein, trypsin, and complement” (J Med Chem, 1976).
Active and inactive are the calls of the source. The calls are words filed in the database; no cut-off is given here.

Legend:
Cavia porcellus [1] = species on record: Cavia porcellus; assay: Inhibition of guinea pig complement-mediated immune lysis of sheep red blood cells at 30 uM after 12 mins
How it was run: (§1)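 Inhibitor in Tris/Mg/Ca/NaCl/gelatin buffer was preincubated 15 min at 37° with guinea pig complement (1:100 of 200 CH50/ml). Sheep erythrocytes (10^9/ml) presensitized with rabbit hemolysin (1:800) were added, and tubes incubated 12 min at 37°. Cold citrate-saline stopped lysis. Hemoglobin at 524 nm was converted to % inhibition via a complement standard curve, corrected for inhibitor lysis, in duplicate.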

Plasma [2] = assay: Anticoagulant activity in human plasma assessed as partial thromboplastin time at 5 uM (reference value: 59 +/- 2.6 secs); type: functional
[3] = Inhibition of bovine trypsin using BANA as substrate after 15 to 30 mins; parameters: species or system Bos taurus
Glandular kallikrein [4] = target: T1, Glandular kallikrein (Sus scrofa, UniProt P00752); assay: Inhibition of porcine pancreatic kallikrein using BANA as substrate after 15 to 180 mins
T1 sequence (P00752 whole entry): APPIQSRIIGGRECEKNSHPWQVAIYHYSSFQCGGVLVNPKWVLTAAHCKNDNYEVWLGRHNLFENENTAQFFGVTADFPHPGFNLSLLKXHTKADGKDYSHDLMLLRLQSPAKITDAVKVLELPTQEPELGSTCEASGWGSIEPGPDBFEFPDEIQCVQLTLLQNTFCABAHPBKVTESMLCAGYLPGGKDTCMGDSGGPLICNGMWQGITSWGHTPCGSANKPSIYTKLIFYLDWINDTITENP
How it was run: (§2)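 Porcine pancreatic kallikrein (635 Frey units/mg) amidase assay, pH 8.1, 37°, 15-180 min. […] Ki came from Dixon plots at two substrate concentrations. Means ± SD, n = 3.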

Cavia porcellus [5] = species on record: Cavia porcellus; assay: Inhibition of guinea pig complement-mediated immune lysis of sheep red blood cells at 10 uM after 12 mins; how it was run: as §1
Cavia porcellus [6] = species on record: Cavia porcellus; assay: Inhibition of guinea pig complement-mediated immune lysis of sheep red blood cells at 0.1 mM after 12 mins; how it was run: as §1
Plasma [7] = assay: Anticoagulant activity in human plasma assessed as partial thromboplastin time at 0.1 mM (reference value: 59 +/- 2.6 secs); type: functional
Plasma [8] = assay: Anticoagulant activity in human plasma assessed as partial thromboplastin time at 10 uM (reference value: 59 +/- 2.6 secs); type: functional
Prothrombin (Bos taurus) = Prothrombin (Bos taurus) (UniProt P00735); assay: Inhibition of bovine thrombin-mediated blood clotting formation in presence of human fibrinogen
Prothrombin [9] = target: T2, Prothrombin (Bos taurus, UniProt P00735); assay: Inhibition of amidase activity of bovine thrombin using BANA as substrate after 15 to 40 mins
Glandular kallikrein [10] = target: T1, Glandular kallikrein; assay: Inhibition of porcine pancreatic kallikrein using BPPANA as substrate after 15 to 180 mins; how it was run: as §2
Prothrombin [11] = target: T2, Prothrombin; assay: Inhibition of amidase activity of bovine thrombin using BPVANA as substrate after 15 to 40 mins
Rattus norvegicus = assay: Anticoagulant activity in Wistar rat plasma assessed as activation of partial thromboplastin time at 1.9 mg/kg, iv; type: functional, organism-based; parameters: dose 1.9 mg/kg
How it was run: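 Female Wistar rats (about 300 g), anesthetized with sodium pentobarbital 25 mg/kg sc, received inhibitor at 1.9 mg/kg iv. Post-injection plasma was separated by centrifugation. 0.1 ml was mixed with Celite suspension, saline and partial thromboplastin, agitated 3 min at 37°, recalcified with 0.02 M CaCl2, and activated PTT clotting time recorded.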

SMILES | inhibition (Cavia porcellus [1]) [%] | Ki [3] [µM] | Ki (Glandular kallikrein [4]) [µM] | inhibition (Cavia porcellus [5]) [%] | inhibition (Cavia porcellus [6]) [%] | IC50 (Prothrombin (Bos taurus)) [µM] | Ki (Prothrombin [9]) [µM] | Ki (Glandular kallikrein [10]) [µM] | Ki (Prothrombin [11]) [µM] | APTT (Plasma [2]) [s] | APTT (Plasma [7]) [s] | APTT (Plasma [8]) [s] | Activity (Rattus norvegicus)
Cl.N=C(N)c1ccc(COc2cccc3c(OCc4ccc(C(=N)N)cc4)cccc23)cc1 | 0 | 2.8 | 8.6 | 0 | 0 |  |  |  |  | 60 | 141 | 61 | 
N=C(N)c1ccc(OCCCCCOc2ccc(C(=N)N)cc2I)c(I)c1 | > 50 |  |  | 26.9 |  |  |  |  |  |  |  |  | 
N=C(N)c1ccc(OCCCOc2ccc(C(=N)N)cc2Br)c(Br)c1 | 26.9 |  |  | 6.3 | 19.1 |  |  |  |  |  |  |  | 
N=C(N)c1ccc(OCCCCCOc2ccc(C(=N)N)cc2Br)c(Br)c1 | 28.5 |  |  | 20.8 | > 50 |  |  |  |  |  |  |  | 
Cl.N=C(N)c1cccc(COc2ccc3cc(OCc4cccc(C(=N)N)c4)ccc3c2)c1 | > 50 | 3.2 | 5.5 | 11 | > 50 | 30 | 2.4 |  |  | 61 | 277 | 72 | 
Cl.N=C(N)c1cccc(OCc2ccc(COc3cccc(C(=N)N)c3)cc2)c1 | 14 | 6.1 | 5.8 | 5.6 | 19.1 | 13 | 5 |  |  | 80 | 391 | 122 | 
CC[n+]1c(-c2ccccc2)c2cc(NN=Nc3cccc(C(=N)N)c3)ccc2c2ccc(NN=Nc3cccc(C(=N)N)c3)cc21 | > 50 |  |  | 50 | > 50 |  |  |  |  |  |  |  | 
Cl.N=C(N)c1cccc(OCc2cccc(-c3cccc(COc4cccc(C(=N)N)c4)c3)c2)c1 |  | 4.01 | 1.76 |  |  | 4 | 1.67 |  |  | 73 |  | 93 | 
N=C(N)c1cccc(OCc2ccc3cc(COc4cccc(C(=N)N)c4)ccc3c2)c1 | 47 | 5.9 | 5.5 | 36.6 |  | 72 | 5.1 |  |  |  |  |  | 
Cl.N=C(N)c1ccc(OCc2cccc(COc3ccc(C(=N)N)cc3)c2)cc1 | 10.3 | 3.5 | 6.7 | 0 | 24.9 | 25 | 4.8 |  |  | 87 |  | 117 | 
Cl.N=C(N)c1cccc(OCc2cccc(COc3cccc(C(=N)N)c3)c2)c1 | 13.7 | 3.2 | 3.4 | 0 | 34 | 6.5 | 4.6 |  |  | 92 | 714 | 112 | 
N=C(N)c1ccc(COc2ccc3cc(OCc4ccc(C(=N)N)cc4)ccc3c2)cc1 |  | 3.2 | 9.7 |  |  |  | 6 |  |  |  |  |  | 

More lines, in order of falling Ki [3], values ahead:

inhibition (Cavia porcellus [1]) [%] | Ki [3] [µM] | Ki (Glandular kallikrein [4]) [µM] | inhibition (Cavia porcellus [5]) [%] | inhibition (Cavia porcellus [6]) [%] | IC50 (Prothrombin (Bos taurus)) [µM] | Ki (Prothrombin [9]) [µM] | Ki (Glandular kallikrein [10]) [µM] | Ki (Prothrombin [11]) [µM] | SMILES | APTT (Plasma [2]) [s] | APTT (Plasma [7]) [s] | APTT (Plasma [8]) [s] | Activity (Rattus norvegicus)
29.8 | 2.3 |  | 0 |  | 1 |  | 0.61 | 0.11 | Cl.N=C(N)c1ccc(OCc2ccc(COc3ccc(C(=N)N)cc3I)cc2)c(I)c1 | 80 |  | 92 | 
10.8 | 1.9 | 2.5 | 2.9 |  |  | 6.6 |  |  | Cl.N=C(N)c1ccc(OCc2ccc(COc3ccc(C(=N)N)cc3)c3ccccc23)cc1 | 64 | 203 | 71 | 
37.4 | 1.8 | 2.8 | 12.8 | > 50 | 20 | 4.9 |  |  | Cl.N=C(N)c1ccc(COc2ccc3ccc(OCc4ccc(C(=N)N)cc4)cc3c2)cc1 | 63 |  | 66 | 
15.3 | 1.8 | 1.04 | 5.6 | > 50 | 15 | 5.2 |  |  | Cl.N=C(N)c1ccc(OCc2cc(COc3ccc(C(=N)N)cc3)c3ccccc3c2)cc1 | 62 | 147 | 67 | 
 | 1.4 | 1.6 |  |  | 0.73 |  |  | 0.57 | Cl.N=C(N)c1ccc(OCc2cccc(-c3cccc(COc4ccc(C(=N)N)cc4)c3)c2)cc1 | 72 | 412 | 83 | 
> 50 | 1.3 | 5.2 | 5.9 | > 50 | 8 | 1.5 |  |  | Cl.N=C(N)c1ccc(OCc2c(Cl)c(Cl)c(Cl)c(COc3ccc(C(=N)N)cc3)c2Cl)cc1 | 62 |  | 76 | 
0 | 1.3 | 11.4 | 0 | 25.9 | 17 | 3.4 |  |  | Cl.N=C(N)c1ccc(OCc2ccc(COc3ccc(C(=N)N)cc3)cc2)cc1 | 147 | 725 | 176 | inactive
> 50 | 1.2 | 3.4 | 0 |  |  | 6.7 |  |  | N=C(N)c1ccc(OCc2c(Cl)c(Cl)c(COc3ccc(C(=N)N)cc3)c(Cl)c2Cl)cc1 |  |  |  | 
 | 1.1 | 0.71 |  |  |  |  |  | 0.16 | Cl.N=C(N)c1ccc(OCc2ccc(COc3ccc(C(=N)N)cc3Br)cc2)c(Br)c1 | 96 | 258 | 110 | 
32.6 | 0.67 |  | 0 | > 50 |  | 1.2 | 0.031 |  | Cl.N=C(N)c1ccc(OCc2cccc(COc3ccc(C(=N)N)cc3I)c2)c(I)c1 | 64 | 369 | 70 | 
8.9 | 0.42 | 2.2 | 0 | 39 |  |  |  |  | Cl.N=C(N)c1cccc(COc2cccc3c(OCc4cccc(C(=N)N)c4)cccc23)c1 | 65 |  | 75 | 
 | 0.25 | 2.2 |  |  | 10 |  |  | 0.27 | Cl.N=C(N)c1ccc(OCc2cccc(-c3cccc(COc4ccc(C(=N)N)cc4Br)c3)c2)c(Br)c1 | 62 |  |  | 
